Results from paper PMC7480498 (Journal of Extracellular Vesicles, 2020).

Legend:
[1] = In vivo toxicity: body weight and H&E staining of major organs; parameters: species or system nude mice
In short: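 BALB/c nude mice bearing subcutaneous axillary A549 xenografts (5 × 10^6 cells) were randomised at mean 80 mm3 into six groups (n = 10). Test formulations were given intravenously every two days for five doses, at 2 mg/kg and 0.8 mg/kg of the two loaded agents. One free-agent control was given by oral gavage at 20 mg/kg over 6 days. Body weight was measured every two days. At the end of treatment, one mouse per group was sacrificed, and heart, liver, spleen, lung and kidney were fixed in 4% paraformaldehyde, sectioned and stained with H&E.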

[2] = Safety evaluation: blood biochemical indices; format: in vivo, ICR mice; conditions: normal mice, n = 3
In short: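 ICR mice (20–22 g) were randomly divided into six groups and given the treatments used previously. Blood biochemical indices were then assessed.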

In the case of COc1cccc2c1C(=O)c1c(O)c3c(c(O)c1C2=O)C[C@@](O)(C(=O)CO)C[C@@H]3O[C@H]1C[C@H](N)[C@H](O)[C@H](C)O1 [Free DOX, doxorubicin], the body weight ([1]; A549 tumour-bearing nude mice during treatment) is reported as “substantial weight loss”, the “cardiac tissue histology (H&E)” value ([1]; nude mice bearing subcutaneous A549 tumour) is reported as “noticeable cardiac tissue degeneration” and the “level of serum creatine kinase” value [2] is reported as “significantly elevated”.
